Screening results: PubChem, several laboratories
STAT1 act = activators of IFN-gamma induced STAT1 signaling; actives 2.6% (n = 200,000); activation (% of control), % at 5.5 µM; NIH 3T3 STAT1-luciferase reporter, luminescence; 100% = IFN-gamma alone, no compound;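 active means activation above the screen-wide mean activation plus 3 SD, cut at about 130% in these data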;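 further: raw ratio to IFN-gamma control signal so 100% means no change and 0% no light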
STAT3 activator = increases IL-6 driven STAT3 reporter signal. activation (% of control), % at 5.6 µM. U3A cells, IL-6 STAT3-luciferase reporter, luminescence; 100% = signal with IL-6 EC80 alone. actives 0.91% (n = 190,000). AID 871;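 active means activation above the screen-wide mean of compound activation plus 3 SD, cut at about 130% in these data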;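 further: 0% = background luminescence of wells with medium and substrate only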
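Test system: STAT3-luciferase reporter U3A cells; Detection: reporter luminescence signal; Times: 1 h compound pre-exposure, 6 h IL-6 stimulation, 37 °C; Benchmarks: IL-6-only high control; Also added: IL-6 stimulus at 33 ng/mL final.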
FLuc inhib CS = counter-screen for luciferase assay inhibitors: firefly luciferase inhibition; ATPLite firefly luciferase biochemical luminescence, 10 min; inhibition, % at 10 µM; actives 1.5% (n = 200,000); AID 1006;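 active means inhibition above about 50% when tested at 10 µM, limit read from the data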
Target sequence (P08659 whole entry, looked up): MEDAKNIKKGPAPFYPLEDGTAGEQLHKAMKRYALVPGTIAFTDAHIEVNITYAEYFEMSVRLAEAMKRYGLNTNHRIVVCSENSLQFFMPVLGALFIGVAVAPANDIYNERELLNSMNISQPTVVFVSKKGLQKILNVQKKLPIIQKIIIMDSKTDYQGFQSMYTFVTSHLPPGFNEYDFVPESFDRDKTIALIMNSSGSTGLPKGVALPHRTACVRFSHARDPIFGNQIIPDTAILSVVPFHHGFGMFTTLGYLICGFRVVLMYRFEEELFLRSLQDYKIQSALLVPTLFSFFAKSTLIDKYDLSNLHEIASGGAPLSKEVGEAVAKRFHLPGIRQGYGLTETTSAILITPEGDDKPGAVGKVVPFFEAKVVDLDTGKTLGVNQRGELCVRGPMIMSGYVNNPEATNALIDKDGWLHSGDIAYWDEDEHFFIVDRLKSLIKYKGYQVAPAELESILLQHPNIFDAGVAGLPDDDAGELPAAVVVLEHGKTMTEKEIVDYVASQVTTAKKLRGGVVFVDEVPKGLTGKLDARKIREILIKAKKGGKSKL
STAT1 inh = inhibitors of IFN-gamma induced STAT1 signaling; NIH 3T3 STAT1-luciferase reporter, luminescence; inhibition, % at 5.5 µM; actives 0.35% (n = 200,000); AID 920;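 active means inhibition above a set limit, the mean inhibition across all tested compounds plus 3 SD, cut at about 34% in these data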;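 further: 0% = IFN-gamma with DMSO and 100% = IFN-gamma with 300 µM nifuroxazide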
FLuc act counter = affects firefly luciferase, flagging false hits in luciferase stimulation screens. P08659. ATPlite luciferase biochemical, luminescence, 10 min; 0 = ATP-free wells, 1 = DMSO control. activation factor at 10 µM. 200,000 tested, under 10 active;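 active means luciferase activation factor, scaled between plate controls, of at least 2 with compound at 10 µM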
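test system = cell-free luciferase reagent | medium = PBS as buffer for the ATP substrate | dosing = test compounds dosed from 2 mM stocks in 100% DMSO | incubation = 10 min at ambient temperature | detection = luminescence measurement of luciferase light output | benchmarks = low control with PBS replacing ATP, high control enzyme plus ATP without compound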
STAT3 inh = inhibitors of IL-6 induced STAT3 signaling. U3A cells, IL-6 STAT3-luciferase reporter, luminescence; host cell line lacks STAT1. inhibition, % at 5.5 µM. AID 862. actives 0.89% (n = 190,000);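 active means inhibition above the mean inhibition across all screened compounds plus 3 SD, cut at about 44% in these data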;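 further: 0% = DMSO only wells and 100% = 100 µM nifuroxazide control wells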
Active calls of the source: *. An excerpt weighted towards active compounds, which were near 4.9% of everything screened.

SMILES	STAT1 act	STAT3 activator	FLuc inhib CS	STAT1 inh	FLuc act counter	STAT3 inh
Fc1ccccc1NC(=S)N1CCC(c2ccccc2)C1 (stereo not drawn)	146*	108	15	-49	0.8	-3
O=C(Nc1ccc(-c2cn3ccccc3n2)cc1)c1ccco1	144*	92	86*	-50	0.1	14
CCN1C(=O)[C@H]2[C@H]3[C@H](O)[C@H](O)C/C(=N\O[C@H](C)c4cn([C@H](CO)Cc5ccccc5)nn4)[C@@H]3CC[C@H]2C1=O	96	96	-7	4	1.1	2
O=C1CCCCC1Sc1nnc(-c2ccc3c(c2)OCO3)o1 (stereo not drawn)	18	13	89*	87*	0.1	105*
CC(C)C(=O)N1CCN(c2ccc(NC(=O)c3ccc([N+](=O)[O-])o3)cc2)CC1	141*	95	1	-46	1	13
Cc1cc(C)nc(N/N=C/c2c[nH]c3ccccc23)n1	93	115	12	8	0.9	-11
O=C(Nc1ncc(Cc2cccc(Cl)c2Cl)s1)C1CCCO1 (stereo not drawn)	144*	108	-2	-50	1	-8
COc1cccc(NC(=O)Cn2c(=O)n(-c3ccccc3)c(=O)c3sccc32)c1	90	89	-3	9	1	21
CCN(CC)c1ccc(NC(=S)NC(=O)c2cccs2)cc1	134*	93	4	-40	1	10
CSc1ccc(/C=N/Nc2cccc(C(=O)O)c2)cc1	41	79	57*	64*	0.4	33
Cc1ccc(S(=O)(=O)Nc2ccccc2CNc2cccc(C)n2)cc1	104	103	-3	-4	1	-9
CC(=O)N(C)c1ccc(NC(=O)Nc2ccccc2C)cc1	126	101	54*	-28	0.5	9
COc1cccc(NC(=O)Nc2ccc(C)c(Cl)c2)c1	133*	93	15	-37	0.8	13
CCOC(=O)COC(=O)c1ccc(O)cc1	110	110	-3	-9	1	-8
CCOC(=O)c1ccc(NC(=O)COc2ccccc2CNC2CCCC2)cc1	94	99	-8	4	1.1	6
Cc1cc(/C=N/NC(=O)c2ccccc2F)c(C)n1-c1ccccc1	131*	77	75*	-34	0.2	31
CCOC(=O)C1(CC2CC2)CCN(Cc2ccc3cccc(F)c3n2)CC1	91	122	-8	7	1.1	-23
CCOc1ccccc1C(=O)Nc1ccsc1C(=O)OC	104	101	-3	-5	1	-3
CC(C)c1ccc(NC(=S)NC2CCCCCC2)cc1	140*	114	-1	-47	1	-16
O=C(COc1ccccc1)N1CCc2ccccc21	134*	98	40	-38	0.6	0
CCCc1cc(C(=O)Nc2nccs2)cs1	130*	80	61*	-32	0.4	27
NC1=NC(=Nc2ccccc2)c2ccccc21	92	102	-1	9	1	8
CCCCC(=O)Nc1ccc(C(=O)Nc2ccc(S(=O)(=O)Nc3nccc(C)n3)cc2)cc1	91	108	-4	10	1	-7
O=C(Nc1ccc2c(c1)OCCO2)c1ccc2nccnc2c1	125	63	80*	-28	0.2	50*
Cc1c(/C=C/C(=O)c2ccccc2)cnn1C	107	113	42	-8	0.6	-11
SMILES	STAT1 act	STAT3 activator	FLuc inhib CS	STAT1 inh	FLuc act counter	STAT3 inh
CN1CCS/C1=C/C=C1\SC(=S)N(CC(=O)O)C1=O	102	95	11	-3	0.9	10
CCn1cc([N+](=O)[O-])c(C(=O)Nc2ccc3c(c2)OCCO3)n1	116	101	56*	-18	0.4	3
CCCCCCCCCCCC(=O)NC(C(=O)O)C(O)c1ccccc1 (stereo not drawn)	101	104	2	-3	1	2
Cc1ccc2c(Cl)c(C(=O)Nc3cccnc3)sc2c1	122	104	66*	-25	0.3	-6
COc1ccc(NC(=O)CN2C(=O)CSC(C)C2=O)c(OC)c1 (stereo not drawn)	100	101	-1	0	1	2
COc1cc(/C=C(\C#N)c2ccccn2)ccc1OCc1ccccc1	89	93	2	13	1	12
OC1CCC(NC(=S)Nc2ccc(SC(F)F)cc2)CC1 (stereo not drawn)	129*	119	20	-32	0.8	-21
COCc1cc(C)nc(OC)c1C(N)=O	100	101	-4	-2	1	1
C/C(=N\Nc1cccc2cccnc12)c1ccc(C)cc1	137*	109	62*	-44	0.4	-5
O=c1cc(-c2ccccc2)[nH]c2ccc(F)cc12	107	117	9	-8	0.9	-23
O=C(CNC(=O)c1ccccc1Cl)OC1CCOC1=O (stereo not drawn)	94	99	-1	4	1	4
Cc1ccc(C)c(S(=O)(=O)Nc2ccc(C(=O)NCCc3ccccn3)cc2)c1	104	102	0	-4	1	-2
CCNC(=O)COC(=O)c1cc(C)n(-c2ccccc2)c1C	105	97	6	-5	0.9	9
O=C(Nc1cccc(-c2cnc3ccccc3n2)c1)c1ccco1	126	96	6	-29	0.9	8
CCn1c(C)cc(C=C2C(=O)c3ccccc3C2=O)c1C	122	84	79*	-25	0.2	23
Cc1ccccc1-c1nnc(-c2ccccc2)o1	131*	104	35	-33	0.6	2
O=C(C1CCCCC1)N1CCCC(c2nc3c(nnn3Cc3ccccc3)c(=O)[nH]2)C1 (stereo not drawn)	97	96	0	4	1	8
CCN(CC)C(=O)c1ccc2c(c1[N+](=O)[O-])C(=O)c1ccccc1C2=O	110	100	-2	-11	1	-6
Cc1cc(-c2nc3ncccc3o2)ccc1N	139*	80	30	-42	0.7	27
O=C(Nc1ccc(Cl)cn1)Nc1ccccc1F	139*	120	-5	-45	1	-19
O=C(Nc1ccccn1)C1COc2ccccc2O1 (stereo not drawn)	101	103	6	0	0.9	-2
COc1ccc2c(c1)C1=NN(/C(C)=C\C(C)=O)C(c3ccccc3)C1CC2 (stereo not drawn)	102	134*	-5	-2	1	-39
CC(=O)c1cnc(-c2cccc(Cl)c2)s1	122	92	-6	-26	1.1	13
COc1cccc(C(=O)Nc2nnc(C(C)C)s2)c1	136*	71	29	-31	0.7	36
COCCNC(=O)C(c1ccccc1F)N(C(=O)C(=O)NC1CCCC1)C1CCCCC1 (stereo not drawn)	93	100	-1	6	1	5
CC1CCC/C(=C\Nc2ccc(O)cc2)C1=O (stereo not drawn)	136*	95	14	-40	0.9	10
